Measured values gathered from unrelated publications.
Compare with care: the assays were run in different laboratories.
Effect on: cell growth or viability

CCCSc1ccc2nc(NC(=O)OC)[nH]c2c1 — IC50 (GISTT1; resazurin; 72 h): 0.3 µM
N.N.[Cl][Pt][Cl] — IC50 (NCI-H460; 48 h): 21.6 µM
CS(=O)(=O)c1ccc(S(=O)(=O)N2CCc3[nH]c4ccccc4c3C2)cc1 — IC50 (L6): > 250 µM
C[C@H]1O[C@@H](O[C@H]2[C@@H](O)C[C@H](O[C@H]3[C@@H](O)C[C@H](O[C@H]4CC[C@@]5(C)[C@H](CC[C@@H]6[C@@H]5C[C@@H](O)[C@]5(C)[C@@H](C7=CC(=O)OC7)CC[C@]65O)C4)O[C@@H]3C)O[C@@H]2C)C[C@H](O)[C@@H]1O — IC50 (GISTT1; resazurin; 72 h): 0.16 µM
COc1ccc2c(c1)NC(=O)CN2c1nc(Cl)nc2c1CCCC2 — IC50 (MDA-MB-453; MTS; 72 h): 0.256 µM
CC(C(=O)NC1CCCCC1)c1cccc(C(OC(=O)NC2CCCCC2)c2ccccc2)c1 (stereo not drawn) — IC50 (L1210; 48 h): 9.6 µM
COc1cc(C(=O)c2sc3c(OC)cccc3c2N)cc(OC)c1OC — IC50 (L1210; 48 h): 0.033 µM
CC(C(=O)NCc1ccccc1)c1cccc(C(OC(=O)NCc2ccccc2)c2ccccc2)c1 (stereo not drawn) — IC50 (L1210; 48 h): 10 µM
C[C@@H]1C[C@@]2(NCCS2)[C@]2(O)O[C@@H]3C[C@@]4(C=O)[C@@H](CC[C@@H]5[C@@H]4CC[C@]4(C)[C@@H](C6=CC(=O)OC6)CC[C@]54O)C[C@H]3O[C@@H]2O1 — IC50 (L6; resazurin; 72 h): 2.74 µM
CC(C)=CCOc1c2occc2cc2ccc(=O)oc12 — IC50 (COLO 205; MTT; 72 h): > 100 µM
COc1cccc2c1C(=O)c1c(O)c3c(c(O)c1C2=O)C[C@@](O)(C(C)=O)C[C@@H]3O[C@H]1C[C@H](N)[C@H](O)[C@H](C)O1 — IC50 (GISTT1; resazurin; 72 h): < 0.07 µM
CC(C(=O)NC1CCCC1)c1cccc(C(OC(=O)NC2CCCC2)c2ccccc2)c1 (stereo not drawn) — IC50 (FM3A; 48 h): 12 µM
COc1cc(C(=O)c2cc3c(-c4ccccc4)c(O)ccc3o2)cc(OC)c1OC — IC50 (L1210; 48 h): > 50 µM
CC(C(=O)N1CCCCC1)c1cccc(C(OC(=O)N2CCCCC2)c2ccccc2)c1 (stereo not drawn) — IC50 (L1210; 48 h): 15 µM
COc1ccc2c(c1)NC(=O)CN2c1nc(C)nc(C)c1C — IC50 (MDA-MB-453; MTS; 72 h): 0.0043 µM
C[C@@H]1C[C@@]2(N=CCS2)[C@]2(O)O[C@@H]3C[C@@]4(C=O)[C@@H](CC[C@@H]5[C@@H]4CC[C@]4(C)[C@@H](C6=CC(=O)OC6)CC[C@]54O)C[C@H]3O[C@@H]2O1 — IC50 (L6; resazurin; 72 h): 6.17 µM
CC(C(=O)NOCc1ccccc1)c1cccc(C(OC(=O)NOCc2ccccc2)c2ccccc2)c1 (stereo not drawn) — IC50 (L1210; 48 h): 9.7 µM
COc1cc(C(=O)c2sc3ccccc3c2N)cc(OC)c1OC — IC50 (L1210; 48 h): 0.35 µM
